Type in all cases: functional
Assay [1] relates to Staphylococcus aureus. As to the kind of experiment: Antibacterial activity against Staphylococcus aureus ATCC 25923 after 24 hrs by broth microdilution method. In short, it runs like this:
(§1)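 Broth microdilution in BHI following CLSI M100-S16. Strains were activated in BHI for 24 h at 35 ± 2 °C, adjusted to 0.5 McFarland, and diluted to a final inoculum of 5 x 10^5 CFU/mL. Samples were dissolved in water/DMSO and tested at final 512-8 µg/mL, in triplicate. Plates were incubated 24 h at 35 ± 2 °C, then 0.01% resazurin was added. MIC was the lowest concentration preventing the visual blue-to-red change. Amikacin, gentamicin and neomycin served as positive controls.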

In a further assay the test system is Enterococcus faecalis. The experiment in a line: Antibacterial activity against Enterococcus faecalis ATCC 4083 after 24 hrs by broth microdilution method. In short, it runs like this: as §1
A general note: Broth dilution looks for growth in wells or tubes with falling amounts of substance.

A further assay concerns Proteus vulgaris. The experiment in a line: Antibacterial activity against Proteus vulgaris ATCC 13315 after 24 hrs by broth microdilution method. The method, boiled down: as §1
For assay [2], the system named is Escherichia coli. The experiment in a line: Antibacterial activity against Escherichia coli 27 after 24 hrs by broth microdilution method. In short, it runs like this:
as §1

The test system of assay [3] is Escherichia coli. The experiment in a line: Antibacterial activity against Escherichia coli ATCC 10536 after 24 hrs by broth microdilution method. In short, it runs like this: as §1
Assay [4] concerns Staphylococcus aureus. The experiment in a line: Antibacterial activity against Staphylococcus aureus 358 after 24 hrs by broth microdilution method. In short, it runs like this: as §1
Another assay has as its system HCT-116. As to the kind of experiment: (§2) Cytotoxicity against human HCT116 cells assessed as growth inhibition at 5 ug/ml after 72 hrs by MTT assay. In short, it runs like this:
(§3)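 Cells were maintained in RPMI 1640 with 10% FBS and 1% antibiotic at 37 °C under 5% CO2. Samples were dissolved in DMSO and tested at a single 5 µg/mL for 72 h. Viability was read by MTT: 3 h incubation, formazan dissolved in DMSO, absorbance at 595 nm. Results were graded on an intensity scale.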
(Tetrazolium dyes change colour on reduction, which living cells bring about.)

A further assay relates to SF-295. The experiment in a line: (§4) Cytotoxicity against human SF295 cells assessed as growth inhibition at 5 ug/ml after 72 hrs by MTT assay. In short, it runs like this:
(§5)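 Cells were grown in RPMI 1640 with 10% FBS and 1% antibiotic at 37 °C under 5% CO2, and seeded at 0.1 x 10^6 cells/mL. Samples were dissolved in DMSO and tested at 5 µg/mL for 72 h. MTT was added for 3 h, the precipitate was dissolved in DMSO, and absorbance was read at 595 nm. Potential was rated on an intensity scale.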

A further assay concerns OVCAR-8. As to the kind of experiment: (§6) Cytotoxicity against human OVCAR8 cells assessed as growth inhibition at 5 ug/ml after 72 hrs by MTT assay. The method, boiled down:
as §5

A short description of assay [5]: as §2. The settings on record: HCT-116, 72 h, read-out: GI. In short, it runs like this: as §3
Assay [6] can be described thus: as §4. The settings on record: SF-295, 72 h, read-out: GI. The method, boiled down: as §5
Assay [7] in a line: as §6. The settings on record: OVCAR-8, 72 h, read-out: GI. The method, boiled down: as §5
Assay [8] concerns Staphylococcus aureus. The experiment in a line: Antibacterial activity against Staphylococcus aureus ATCC 12692 after 24 hrs by broth microdilution method. The note with it: ATCC 12692, 24 h.
Assay [9] has as its system Staphylococcus aureus. The experiment in a line: Antibacterial activity against Staphylococcus aureus ATCC 12624 after 24 hrs by broth microdilution method. The settings on record: ATCC 12624, 24 h.
Assay [10] deals with Staphylococcus aureus. As to the kind of experiment: Antibacterial activity against Staphylococcus aureus ATCC 6538 after 24 hrs by broth microdilution method. The note with it: ATCC 6538, 24 h.
A further assay concerns Bacillus cereus. The experiment in a line: Antibacterial activity against Bacillus cereus ATCC 33018 after 24 hrs by broth microdilution method. The settings on record: ATCC 33018, 24 h.
The subject of assay [11] is Escherichia coli. As to the kind of experiment: Antibacterial activity against Escherichia coli ATCC 25922 after 24 hrs by broth microdilution method. The settings on record: ATCC 25922, 24 h.
The subject of a further assay is Pseudomonas aeruginosa. The experiment in a line: Antibacterial activity against Pseudomonas aeruginosa ATCC 15442 after 24 hrs by broth microdilution method. The settings on record: ATCC 15442, 24 h.
The test system of another assay is Aeromonas caviae. As to the kind of experiment: Antibacterial activity against Aeromonas caviae ATCC 15468 after 24 hrs by broth microdilution method. The note with it: ATCC 15468, 24 h.
Another assay has as its system Klebsiella pneumoniae. The experiment in a line: Antibacterial activity against Klebsiella pneumoniae ATCC 10031 after 24 hrs by broth microdilution method. The note with it: ATCC 10031, 24 h.
The subject of a further assay is Shigella flexneri. The experiment in a line: Antibacterial activity against Shigella flexneri ATCC 12022 after 24 hrs by broth microdilution method. The settings on record: ATCC 12022, 24 h.
For a further assay, the system named is Vibrio cholerae. As to the kind of experiment: Antibacterial activity against Vibrio cholerae ATCC 15748 after 24 hrs by broth microdilution method. The settings on record: ATCC 15748, 24 h.
For another assay, the system named is Listeria monocytogenes. The experiment in a line: Antibacterial activity against Listeria monocytogenes ATCC 19117 after 24 hrs by broth microdilution method. The note with it: ATCC 19117, 24 h.
The mark [12] stands for this setting: Staphylococcus aureus, 358, 24 h.

Converted amounts (≈) assume the structure as drawn. The source made the active and inactive calls.

As for `CC(C)=CCCC1=COC2=C(C)C(=O)/C(=N\Nc3ccc([N+](=O)[O-])cc3[N+](=O)[O-])c3c(C)ccc1c32`, the minimal inhibitory concentration (MIC) against Staphylococcus aureus [1] (ATCC 25923, 24 h) is 512 µg/mL (≈ 1050 µM); against Enterococcus faecalis (ATCC 4083, 24 h), 512 µg/mL (≈ 1050 µM); with Proteus vulgaris (ATCC 13315, 24 h), 512 µg/mL (≈ 1050 µM); against Escherichia coli [2] (Escherichia coli, 27, 24 h), no less than 1020 µg/mL; in the assay with Escherichia coli [3] (ATCC 10536, 24 h), 512 µg/mL (≈ 1050 µM); in the assay with Staphylococcus aureus [4] (setting [12]), 512 µg/mL (≈ 1050 µM). Also, the “growth inhibition (GI)” value in the assay with HCT-116, with SF-295 and in the assay with OVCAR-8 was “inactive” each time.

In the case of `CO/N=C1\C(=O)C(C)=C2OC=C(CCC=C(C)C)c3ccc(C)c1c32`, the minimum inhibitory concentration (MIC) in the assay on Staphylococcus aureus [1] (ATCC 25923, 24 h) is 32 µg/mL (≈ 94.8 µM); with Enterococcus faecalis (ATCC 4083, 24 h) it was 32 µg/mL (≈ 94.8 µM); with Proteus vulgaris (ATCC 13315, 24 h) it was 64 µg/mL (≈ 190 µM); in the assay on Escherichia coli [2] (Escherichia coli, 27, 24 h), 128 µg/mL (≈ 379 µM); in the assay on Escherichia coli [3] (ATCC 10536, 24 h) it was no less than 1020 µg/mL; in the assay with Staphylococcus aureus [4] (setting [12]), 64 µg/mL (≈ 190 µM). Further, the “growth inhibition (GI)” value in the assay with HCT-116, in the assay on SF-295 and in the assay on OVCAR-8 was “inactive” throughout.

Regarding `CCO/N=C1\C(=O)C(C)=C2OC=C(CCC=C(C)C)c3ccc(C)c1c32`, the minimum inhibitory concentration (MIC) was found to be 32 µg/mL (≈ 91.1 µM) with Staphylococcus aureus [1] (ATCC 25923, 24 h); 16 µg/mL (≈ 45.5 µM) in the assay with Enterococcus faecalis (ATCC 4083, 24 h); 512 µg/mL (≈ 1460 µM) against Proteus vulgaris (ATCC 13315, 24 h); 128 µg/mL (≈ 364 µM) against Escherichia coli [2] (Escherichia coli, 27, 24 h); 512 µg/mL (≈ 1460 µM) against Escherichia coli [3] (ATCC 10536, 24 h); 64 µg/mL (≈ 182 µM) against Staphylococcus aureus [4] (setting [12]). For the same compound, the “growth inhibition (GI)” value in the assay with HCT-116, with SF-295 and in the assay on OVCAR-8 was “inactive” each time.

GENTAMICIN: the MIC in the assay with Staphylococcus aureus [1] is 32 µg/mL; against Enterococcus faecalis it was 32 µg/mL; with Proteus vulgaris it was 64 µg/mL; in the assay on Escherichia coli [2] it was 512 µg/mL; in the assay on Escherichia coli [3], 128 µg/mL; in the assay on Staphylococcus aureus [4], 8 µg/mL.

For the compound `NCC[C@H](O)C(=O)N[C@@H]1C[C@H](N)[C@@H](O[C@H]2O[C@H](CN)[C@@H](O)[C@H](O)[C@H]2O)[C@H](O)[C@H]1O[C@H]1O[C@H](CO)[C@@H](O)[C@H](N)[C@H]1O` [AMIKACIN], the minimum inhibitory concentration (MIC) against Staphylococcus aureus [1] (ATCC 25923, 24 h) stood at 256 µg/mL (≈ 437 µM); with Enterococcus faecalis (ATCC 4083, 24 h) it was 256 µg/mL (≈ 437 µM); in the assay on Proteus vulgaris (ATCC 13315, 24 h) it was 512 µg/mL (≈ 874 µM); against Escherichia coli [2] (Escherichia coli, 27, 24 h), 128 µg/mL (≈ 219 µM); against Staphylococcus aureus [4] (setting [12]) it was 256 µg/mL (≈ 437 µM).

As to `NCC1O[C@H](O[C@H]2[C@@H](O)[C@H](O[C@H]3[C@H](O)[C@@H](N)C[C@@H](N)[C@@H]3O[C@H]3O[C@H](CN)[C@@H](O)[C@H](O)[C@H]3N)O[C@@H]2CO)[C@H](N)[C@@H](O)[C@@H]1O` (some centres not stated), the minimum inhibitory concentration (MIC) turned out to be 32 µg/mL (≈ 52.1 µM) against Staphylococcus aureus [1] (ATCC 25923, 24 h); 128 µg/mL (≈ 208 µM) with Enterococcus faecalis (ATCC 4083, 24 h); 512 µg/mL (≈ 833 µM) in the assay on Proteus vulgaris (ATCC 13315, 24 h); 128 µg/mL (≈ 208 µM) against Escherichia coli [2] (Escherichia coli, 27, 24 h); 512 µg/mL (≈ 833 µM) in the assay with Escherichia coli [3] (ATCC 10536, 24 h); 32 µg/mL (≈ 52.1 µM) against Staphylococcus aureus [4] (setting [12]).

Consider `CC(C)=CCCC1=COC2=C(C)C(=O)/C(=N\O)c3c(C)ccc1c32`, for which the MIC in the assay on Staphylococcus aureus [1] (ATCC 25923, 24 h) was 256 µg/mL (≈ 792 µM); against Enterococcus faecalis (ATCC 4083, 24 h) it was 256 µg/mL (≈ 792 µM); with Proteus vulgaris (ATCC 13315, 24 h), 512 µg/mL (≈ 1580 µM); against Escherichia coli [2] (Escherichia coli, 27, 24 h) it was 512 µg/mL (≈ 1580 µM); in the assay on Escherichia coli [3] (ATCC 10536, 24 h), no less than 1020 µg/mL; against Staphylococcus aureus [4] (setting [12]), no less than 1020 µg/mL. Further, the “growth inhibition (GI)” value in the assay on HCT-116, in the assay on SF-295 and with OVCAR-8 was “inactive” in each case.

Take `CC(C)=CCCC1=COC2=C(C)C(=O)C(=O)c3c(C)ccc1c32`: the MIC against Staphylococcus aureus [1] (ATCC 25923, 24 h) was 64 µg/mL (≈ 208 µM); in the assay on Enterococcus faecalis (ATCC 4083, 24 h), 32 µg/mL (≈ 104 µM); against Proteus vulgaris (ATCC 13315, 24 h), 16 µg/mL (≈ 51.9 µM); in the assay on Escherichia coli [2] (Escherichia coli, 27, 24 h) it was 256 µg/mL (≈ 830 µM); in the assay on Escherichia coli [3] (ATCC 10536, 24 h), 128 µg/mL (≈ 415 µM); against Staphylococcus aureus [4] (setting [12]), 128 µg/mL (≈ 415 µM). The MIC in the assay with Staphylococcus aureus [8], against Staphylococcus aureus [9], against Staphylococcus aureus [10], with Bacillus cereus, in the assay with Escherichia coli [11] and in the assay on Pseudomonas aeruginosa was no less than 1020 µg/mL each time. In addition, the minimal inhibitory concentration (MIC) in the assay on Aeromonas caviae, with Klebsiella pneumoniae, in the assay on Shigella flexneri, against Vibrio cholerae and in the assay on Listeria monocytogenes was no less than 1020 µg/mL in each case. Also, the inhibition of growth at 5 µg/mL in assay [5], in assay [6] and in [7] was 75% in each case.

As for `CC(C)=CCCC1=COC2=C(C)C(=O)/C(=N\Nc3ccccc3)c3c(C)ccc1c32`, the MIC in the assay with Staphylococcus aureus [1] (ATCC 25923, 24 h) was 256 µg/mL (≈ 642 µM); against Enterococcus faecalis (ATCC 4083, 24 h), 512 µg/mL (≈ 1280 µM); in the assay on Proteus vulgaris (ATCC 13315, 24 h), no less than 1020 µg/mL; with Escherichia coli [2] (Escherichia coli, 27, 24 h), no less than 1020 µg/mL; with Escherichia coli [3] (ATCC 10536, 24 h) it was no less than 1020 µg/mL; against Staphylococcus aureus [4] (setting [12]) it was no less than 1020 µg/mL. Also, the “growth inhibition (GI)” value with HCT-116, with SF-295 and in the assay on OVCAR-8 was “inactive” in each case.

Usually MIC stands for the smallest concentration in the dilution series that meets the test's criterion for growth inhibition.

Values taken from ChEMBL document CHEMBL3751737, “Synthesis, antibacterial and cytotoxic activities of new biflorin-based hydrazones and oximes” (2016).
